Folding enthalpy and Tm data for 37 sequences are collected here from the array DNA melting data of Ke et al. (doi:10.1101/2024.01.08.574731).

Series [1] in a line: folding enthalpy; higher = less favourable; fluorescence melt of hairpins on a sequencing array, two-state fit. As to conditions: sodium 0.088 M. In short, it runs like this:
(§1)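 To match UV melts, fitted temperatures were raised by 9.35 °C. These fits were bootstrapped two-state models that gave melting temperature and folding enthalpy, combined by inverse variance over four replicates. The input was normalised Cy3 fluorescence of library hairpins with annealed Cy3 and quencher oligos on a sequenced MiSeq flow cell, imaged in 50 mM Na-HEPES pH 8.0, 25 mM NaCl in 2.5 °C steps up to 60 °C.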

Series [2] is described as follows: melting temperature; fluorescence melt of hairpins on a sequencing array, two-state fit, raised by 9.35 °C to match UV melts. As to conditions: sodium 0.088 M. In short, it runs like this: as §1

Consider GATAACCGAAAGGTGATC (((.(((....))).))), for which the folding enthalpy in series [1] was -27.9 kcal/mol. Also, the Tm in series [2] is 47.8 °C.

As to GATAACGAAAGTTAGATC ((((((....)))..))), the folding enthalpy in series [1] is -16.8 kcal/mol. For the same sequence, the Tm in series [2] stood at 35.3 °C.

Take GATAACGAAAGTTATC ((((((....)))))): the folding enthalpy in series [1] was -32.9 kcal/mol. Moreover, in series [2], the Tm was 53.9 °C.

In the case of GATAACGGAAACGTTATC (((((((....))))))), the folding enthalpy in series [1] was -47.8 kcal/mol. For the same sequence, the Tm in series [2] was determined as 56.4 °C.

Turning to GATAACGGAAACGTTGTC ((.((((....)))).)), the folding enthalpy in series [1] was -28 kcal/mol. Further, the Tm in series [2] worked out at 45.8 °C.

Take GATAAGCGAAAGCTGATC (((.(((....))).))): the folding enthalpy in series [1] was -26.3 kcal/mol. Also, in series [2], the Tm was 47.5 °C.

With GATAAGGGAAACCCTATC ((((.((....)).)))), in series [1], the folding enthalpy was -15.6 kcal/mol. The Tm in series [2] was 30.6 °C.

With GATAAGGGAAACCTTATC (((((((....))))))), in series [1], the folding enthalpy was -44.2 kcal/mol. Also, the Tm in series [2] was 49.7 °C.

GATAAGGGAAACCTTGTC ((.((((....)))).)): in series [1], the folding enthalpy was -20.7 kcal/mol. The Tm in series [2] worked out at 37.9 °C.

With GATAATGGAAACATTGTC ((.((((....)))).)), in series [1], the folding enthalpy is -31.2 kcal/mol. For the same sequence, in series [2], the Tm is 36.2 °C.

Take GATACACGAAAGTGATC (((.(((....)))))): the folding enthalpy in series [1] was -12.4 kcal/mol. For the same sequence, the Tm in series [2] stood at 36.8 °C.

With GATACAGAAATGTATC ((((((....)))))), in series [1], the folding enthalpy is -30.3 kcal/mol. In addition, in series [2], the Tm came out at 44.8 °C.

Turning to GATACCGAAAGGTGATC ((((((....))).))), in series [1], the folding enthalpy is -15.7 kcal/mol. The Tm in series [2] was found to be 38.1 °C.

Regarding GATACCGGAAACGGTATC (((((((....))))))), in series [1], the folding enthalpy was -34.2 kcal/mol. In series [2], the Tm came out at 65 °C.

Take GATACGAAAGTATC (((((....))))): the folding enthalpy in series [1] was -32.2 kcal/mol. For the same sequence, the Tm in series [2] was determined as 56.6 °C.

On to GATACGCGAAAGCGATC (((.(((....)))))), for which the folding enthalpy in series [1] is -13.1 kcal/mol. The Tm in series [2] turned out to be 37.7 °C.

GATAGACCGAAAGGTATC (((..(((....)))))): the folding enthalpy in series [1] was -11.3 kcal/mol. Besides, the Tm in series [2] was determined as 28.2 °C.

For GATAGACGAAAGTCCATC (((.(((....))).))), the folding enthalpy in series [1] was -13.3 kcal/mol. In addition, the Tm in series [2] was determined as 35.1 °C.

Turning to GATAGACGAAAGTCGATC (((.(((....))).))), in series [1], the folding enthalpy was -25.9 kcal/mol. For the same sequence, the Tm in series [2] amounted to 51.2 °C.

Consider GATAGCGAAAGCTAATC ((((((....))).))), for which, in series [1], the folding enthalpy was -12.8 kcal/mol. Also, the Tm in series [2] was determined as 40.7 °C.

For the sequence GATAGCGAAAGCTCGATC ((((((....)))..))), the folding enthalpy in series [1] is -10.1 kcal/mol. In addition, in series [2], the Tm was 24.8 °C.

In the case of GATAGCGAAAGCTGGATC ((((((....)))..))), the folding enthalpy in series [1] is -12.9 kcal/mol. For the same sequence, the Tm in series [2] came out at 29.6 °C.

As for GATAGCGAAAGCTTGATC ((((((....)))..))), in series [1], the folding enthalpy was -8.2 kcal/mol. Moreover, the Tm in series [2] was 25.1 °C.

Take GATAGCGGAAACACTATC (((((.(....).))))): the folding enthalpy in series [1] was -27.6 kcal/mol. The Tm in series [2] was 36.5 °C.

For GATAGCGGAAACGCTATC (((((((....))))))), the folding enthalpy in series [1] was -34.4 kcal/mol. For the same sequence, in series [2], the Tm was found to be 65.7 °C.

GATAGTGAAAACTATC ((((((....)))))): in series [1], the folding enthalpy is -30.1 kcal/mol. Further, the Tm in series [2] worked out at 48.4 °C.

Consider GATAGTGGAAACGCTATC (((((.(....).))))), for which the folding enthalpy in series [1] was -25.7 kcal/mol. For the same sequence, the Tm in series [2] amounted to 42.9 °C.

Consider GATATAACGAAAGTTATC (((..(((....)))))), for which the folding enthalpy in series [1] was -15.6 kcal/mol. For the same sequence, the Tm in series [2] stood at 30.6 °C.

As for GATATACCGAAAGGTATC (((..(((....)))))), in series [1], the folding enthalpy is -13.3 kcal/mol. Moreover, the Tm in series [2] amounted to 32.8 °C.

Take GATATACGAAAGTAAATC (((.(((....))).))): the folding enthalpy in series [1] was -14.6 kcal/mol. The Tm in series [2] was found to be 33 °C.

Consider GATATAGCGAAAGCTATC (((..(((....)))))), for which the folding enthalpy in series [1] is -10.1 kcal/mol. In addition, the Tm in series [2] is 33.9 °C.

GATATAGGAAACTGTATC ((((.((....)).)))): the folding enthalpy in series [1] was -21.4 kcal/mol. In series [2], the Tm is 34.6 °C.

Take GATATCCGAAAGGAGATC (((.(((....))).))): the folding enthalpy in series [1] is -33.1 kcal/mol. Besides, the Tm in series [2] stood at 49.9 °C.

For GATATCGCGAAAGCGATC (((..(((....)))))), the folding enthalpy in series [1] is -7.08 kcal/mol. For the same sequence, the Tm in series [2] came to 35.2 °C.

As to GATATGCCGAAAGGCATC (((..(((....)))))), in series [1], the folding enthalpy was -7.19 kcal/mol. Further, the Tm in series [2] was determined as 38.5 °C.

In the case of GATATGGAAACATATC ((((((....)))))), the folding enthalpy in series [1] was -29.7 kcal/mol. The Tm in series [2] was determined as 46.1 °C.

For the sequence GATATGGGAAACCACATC (((.(((....))).))), the folding enthalpy in series [1] is -15 kcal/mol. Besides, in series [2], the Tm stood at 28.4 °C.
